This passage reports Activity and IC50 results from ChEMBL document CHEMBL1146591, “New polyhydroxy sterols: proteasome inhibitors from a marine sponge Acanthodendrilla sp” (J Nat Prod, 2003).

Assay [1] is filed under the species Rattus norvegicus. Briefly: Inhibition of chymotrypsin like activity of partially purified rat liver proteasome at 100 ug/mL. The format is subcellular. An outline of the steps: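 Enzyme: proteasome-enriched pellet from rat liver (300 000g, 2 h). Preincubated with test material 10 min at 30 °C in 50 mM Tris-HCl pH 7.8, 1 mM DTT, 5 mM EDTA, 0.02% SDS. Then 0.05 mM Suc-LLVY-MCA added for 1 h at 30 °C. Stopped with 10% SDS and AMC fluorescence read (ex 380/em 460 nm).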

Assay [2] has as its system HeLa. In words: Cytotoxicity against human HeLa cells after 3 days by MTT assay. It counts as functional, cell-based. The settings on record: 72 h. In short, it runs like this:
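HeLa cells grown in DMEM with 10% fetal calf serum, penicillin and streptomycin, 37 °C, 5% CO2. Seeded at 3 × 10^3 cells/well, precultured 1 day, then given compounds at various concentrations for 3 days at 37 °C. MTT (0.2 mg/mL in medium) added for 4 h, then DMSO, and OD read at 570 nm.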

Assay [3] is described as follows: Inhibition of chymotrypsin like activity of partially purified rat liver proteasome. It counts as subcellular. In short, it runs like this:
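Enzyme: proteasome-enriched pellet from rat liver homogenate (300 000g, 2 h). Preincubated with inhibitor 10 min at 30 °C in 50 mM Tris-HCl pH 7.8, 1 mM DTT, 5 mM EDTA, 0.02% SDS. Then 0.05 mM Suc-LLVY-MCA added, 1 h at 30 °C, stopped with 10% SDS, AMC fluorescence read (ex 380/em 460 nm). IC50 from duplicate measurements.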

Values after ≈ are worked out from the molar mass of the structure shown. Active and inactive are the calls of the source. The rule behind the calls is not given here.

Take `C/C=C(\C[C@@H](O)[C@@H](C)[C@H]1CC[C@H]2C3=C[C@H](OC(C)=O)[C@H]4[C@@H](OC(C)=O)[C@@H](OC(C)=O)CC[C@]4(C)[C@H]3[C@H](O)C[C@]12C)C(C)C` [AGOSTEROL A3]: the result in assay [1] was inactive. Also, 10 mg/L (≈ 16.6 µM) corresponded to half-maximal inhibition in assay [2] (IC50).
Regarding `CC(=O)O[C@@H]1[C@@H]2[C@@H](OC(C)=O)C=C3[C@H]([C@H](O)C[C@]4(C)[C@@H]([C@H](C)[C@H](O)CCC(C)C)CC[C@@H]34)[C@@]2(C)CC[C@@H]1OC(C)=O` [AGOSTEROL A], the IC50 in assay [2] is 25 mg/L (≈ 43.3 µM); in assay [3], 50 mg/L (≈ 86.7 µM).
Turning to `CC(=O)O[C@@H]1[C@@H]2[C@@H](OC(C)=O)C=C3[C@H](CC[C@]4(C)[C@@H]([C@@](C)(O)[C@H](O)CCC(C)C)CC[C@@H]34)[C@@]2(C)CC[C@@H]1O` [AGOSTEROL C2], the IC50 is over 25 mg/L in assay [2] and 23 mg/L (≈ 43 µM) in assay [3].
On the same counts, the results for `C=C(CC(O)C(C)(O)[C@H]1CC[C@H]2C3=C[C@H](OC(C)=O)[C@H]4[C@@H](OC(C)=O)[C@@H](O)CC[C@]4(C)[C@H]3CC[C@]12C)C(C)C` (stereo not given in full) [AGOSTEROL C7] are over 25 mg/L and 20 mg/L (≈ 36.6 µM).
On the same counts, the results for `CC(=O)O[C@@H]1[C@@H]2[C@@H](OC(C)=O)C=C3[C@H](CC[C@]4(C)[C@@H]([C@H](C)[C@H](O)CCC(C)C)CC[C@@H]34)[C@@]2(C)CC[C@@H]1O` [AGOSTEROL C] are 22 mg/L (≈ 42.4 µM) and 10 mg/L (≈ 19.3 µM).
The matching figures for `CC(=O)O[C@@H]1[C@@H]2[C@@H](OC(C)=O)C=C3[C@H](CC[C@]4(C)[C@@H]([C@@](C)(O)[C@H](O)CCC(C)C)CC[C@@H]34)[C@@]2(C)CC[C@@H]1OC(C)=O` [AGOSTEROL D2]: 23 mg/L (≈ 39.9 µM) and 90 mg/L (≈ 156 µM).
`C/C=C(\C[C@@H](O)[C@@H](C)[C@H]1CC[C@H]2C3=C[C@H](OC(C)=O)[C@H]4[C@@H](OC(C)=O)[C@@H](OC(C)=O)CC[C@]4(C)[C@@]3(O)CC[C@]12C)C(C)C` [AGOSTEROL E3]: in assay [1], the outcome was inactive. This compound also showed an IC50 in assay [2] of 14 mg/L (≈ 23.2 µM).
Turning to `CC(=O)O[C@@H]1[C@@H]2[C@@H](OC(C)=O)C=C3[C@@H]4CC[C@H]([C@H](C)[C@H](O)CCC(C)C)[C@@]4(C)CC[C@]3(O)[C@@]2(C)CC[C@@H]1OC(C)=O` [AGOSTEROL E], the result in assay [1] was inactive. Besides, half-maximal inhibition in assay [2] (IC50) was put at 25 mg/L (≈ 43.3 µM).
Regarding `CC(=O)O[C@@H]1[C@@H]2[C@@H](OC(C)=O)C=C3[C@H]([C@H](O)C[C@]4(C)[C@@H]([C@H](C)[C@H](O)CCC(C)C)CC[C@@H]34)[C@@]2(C)CC[C@@H]1O` [AGOSTEROL F], the IC50 is 16 mg/L (≈ 29.9 µM) in assay [2] and 35 mg/L (≈ 65.5 µM) in assay [3].
With `CC(=O)O[C@@H]1[C@@H]2[C@@H](OC(C)=O)C=C3[C@H]([C@H](OC(C)=O)C[C@]4(C)[C@@H]([C@H](C)[C@H](O)CCC(C)C)CC[C@@H]34)[C@@]2(C)CC[C@@H]1O` [AGOSTEROL G], the IC50 in assay [2] stood at 8.8 mg/L (≈ 15.3 µM); in assay [3], 100 mg/L (≈ 173 µM).

For orientation: IC50 means the midpoint of a concentration-inhibition curve. Low values mean greater potency, high ones weaker potency.
